Experimental data published in ChEMBL document CHEMBL5696442, “Discovery of type II inhibitors of TGFβ-activated kinase 1 (TAK1) and mitogen-activated protein kinase kinase kinase kinase 2 (MAP4K2)” (J Med Chem, 2015).
Active and inactive are the calls of the source. The rule behind the calls is not given here.

How the values were obtained:
[1] = molecular target: T1, DNA-PK/Ku70/Ku85 (Homo sapiens) (UniProt P78527+P12956+P13010); assay: Inhibition of DNAPK ATP labeling site harbouring KGGSWIQEINVAEKNWYPR in human Huh-7 cell lysate at 1 uM by KiNativ Profiling analysis relative to control; type: subcellular
[2] = molecular target: Calcium/calmodulin-dependent protein kinase type II subunit delta (Homo sapiens) (UniProt Q13557); assay: Inhibition of CaMK2d Lys1 labeling site harbouring IPTGQEYAAKIINTK in human Huh-7 cells at 1 uM by KiNativ Profiling analysis relative to control; type: cell-based
[3] = molecular target: Mitogen-activated protein kinase kinase kinase kinase 4 (Homo sapiens, UniProt O95819); assay: Inhibition of ZC1/HGK Lys1 labeling site in human Huh-7 cell lysate at 1 uM by KiNativ Profiling analysis relative to control; type: subcellular
[4] = molecular target: Cyclin-dependent kinase 10 (Homo sapiens) (UniProt Q15131); assay: Inhibition of CDK10 Lys2 labeling site in human Huh-7 cell lysate at 1 uM by KiNativ Profiling analysis relative to control; type: subcellular
[5] = molecular target: T1, DNA-PK/Ku70/Ku85 (Homo sapiens); assay: Inhibition of DNAPK ATP labeling site harbouring KGGSWIQEINVAEKNWYPR in human A-375 cells at 5 uM by KiNativ Profiling analysis relative to control; type: cell-based
[6] = molecular target: Cyclin-dependent kinase 11B (Homo sapiens) (UniProt P21127); assay: Inhibition of CDC2L1 (unknown origin) at 10 uM by Ambit Kinomescan binding assay relative to control; values are per cent of control
[7] = molecular target: T2, Mitogen-activated protein kinase kinase kinase 7 (Homo sapiens) (UniProt O43318); assay: Inhibition of TAK1 Lys2 labeling site in human A-375 cells at 5 uM by KiNativ Profiling analysis relative to control; type: cell-based
T2 sequence (whole entry): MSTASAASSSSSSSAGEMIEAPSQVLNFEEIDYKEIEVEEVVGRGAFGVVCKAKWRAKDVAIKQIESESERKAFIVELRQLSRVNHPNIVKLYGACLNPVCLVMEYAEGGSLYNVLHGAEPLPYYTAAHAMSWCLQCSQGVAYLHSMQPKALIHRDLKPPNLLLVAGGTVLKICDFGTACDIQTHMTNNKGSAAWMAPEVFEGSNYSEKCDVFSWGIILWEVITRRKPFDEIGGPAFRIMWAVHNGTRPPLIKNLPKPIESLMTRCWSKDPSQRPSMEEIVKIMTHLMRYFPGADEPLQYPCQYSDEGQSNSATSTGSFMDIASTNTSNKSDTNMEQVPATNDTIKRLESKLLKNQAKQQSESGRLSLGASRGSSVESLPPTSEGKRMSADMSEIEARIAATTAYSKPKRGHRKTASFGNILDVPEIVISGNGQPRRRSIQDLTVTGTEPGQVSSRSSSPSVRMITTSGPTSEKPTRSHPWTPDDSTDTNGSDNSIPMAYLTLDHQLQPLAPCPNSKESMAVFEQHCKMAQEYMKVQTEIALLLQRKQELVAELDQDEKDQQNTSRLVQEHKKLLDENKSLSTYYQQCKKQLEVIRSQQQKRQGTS

[8] = molecular target: Focal adhesion kinase 1 (Homo sapiens) (UniProt Q05397); assay: Inhibition of FAK Lys1 labeling site in human A-375 cells at 5 uM by KiNativ Profiling analysis relative to control; type: cell-based
[9] = molecular target: Serine/threonine-protein kinase 33 (Homo sapiens) (UniProt Q9BYT3); assay: Inhibition of STK33 (unknown origin) at 10 uM by Ambit Kinomescan binding assay
[10] = molecular target: Cyclin-dependent kinase 17 (Homo sapiens) (UniProt Q00537); assay: Inhibition of PCTAIRE2 Lys1 labeling site harbouring SKLTENLVALKEIRLEHEEGAPCTAIR in human A-375 cells at 0.05 uM by KiNativ Profiling analysis relative to control; type: cell-based
[11] = molecular target: MAP kinase-activated protein kinase 2 (Homo sapiens) (UniProt P49137); assay: Inhibition of MAPKAPK2 (unknown origin) at 1 uM by Ambit Kinomescan binding assay relative to control
[12] = molecular target: T3, Serine/threonine-protein kinase D1 (Homo sapiens) (UniProt Q15139); assay: Inhibition of PKD1 Lys1 labeling site in human A-375 cells at 5 uM by KiNativ Profiling analysis relative to control; type: cell-based
T3 sequence (whole entry): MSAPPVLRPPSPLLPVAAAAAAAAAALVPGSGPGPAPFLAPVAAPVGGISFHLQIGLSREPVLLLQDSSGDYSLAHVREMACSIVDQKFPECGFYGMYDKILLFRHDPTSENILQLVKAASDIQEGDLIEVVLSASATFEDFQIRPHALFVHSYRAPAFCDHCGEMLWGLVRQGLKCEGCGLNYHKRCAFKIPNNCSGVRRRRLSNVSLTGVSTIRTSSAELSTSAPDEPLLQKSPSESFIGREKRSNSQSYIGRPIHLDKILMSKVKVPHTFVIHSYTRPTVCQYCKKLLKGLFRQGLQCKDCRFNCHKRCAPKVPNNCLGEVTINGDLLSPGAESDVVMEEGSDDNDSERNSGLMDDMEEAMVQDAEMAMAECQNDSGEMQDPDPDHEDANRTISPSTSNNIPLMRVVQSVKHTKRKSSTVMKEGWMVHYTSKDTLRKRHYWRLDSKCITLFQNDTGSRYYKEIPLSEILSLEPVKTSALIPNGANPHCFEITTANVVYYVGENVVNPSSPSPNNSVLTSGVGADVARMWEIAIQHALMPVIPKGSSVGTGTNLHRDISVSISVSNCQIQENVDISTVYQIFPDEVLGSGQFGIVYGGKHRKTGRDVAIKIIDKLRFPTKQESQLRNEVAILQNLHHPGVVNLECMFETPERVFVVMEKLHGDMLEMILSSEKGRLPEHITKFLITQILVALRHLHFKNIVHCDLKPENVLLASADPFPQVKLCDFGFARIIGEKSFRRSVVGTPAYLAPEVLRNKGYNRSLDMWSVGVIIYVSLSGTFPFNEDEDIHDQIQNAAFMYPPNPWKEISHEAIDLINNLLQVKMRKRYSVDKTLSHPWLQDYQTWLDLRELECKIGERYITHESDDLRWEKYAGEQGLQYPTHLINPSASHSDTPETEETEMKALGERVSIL

[13] = molecular target: 5'-AMP-activated protein kinase catalytic subunit alpha-1 (Homo sapiens) (UniProt Q13131); assay: Inhibition of AMPKa1 Lys2 labeling site in human A-375 cells at 0.5 uM by KiNativ Profiling analysis relative to control; type: cell-based
Procedure, shortened: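 Intact A375 melanoma cells were treated with compound at 5 or 0.5 μM, then lysed. Lysate kinases were labeled with a lysine-reactive ATP or ADP-biotin probe (KiNativ). Inhibition is read as protection of each kinase labeling site from probe labeling.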

[14] = molecular target: Calcium/calmodulin-dependent protein kinase type IV (Homo sapiens) (UniProt Q16566); assay: Inhibition of CAMK4 (unknown origin) at 1 uM by Ambit Kinomescan binding assay relative to control; values are per cent of control
Calcium/calmodulin-dependent protein kinase type IV (Homo sapiens), sequence (Q16566 whole entry): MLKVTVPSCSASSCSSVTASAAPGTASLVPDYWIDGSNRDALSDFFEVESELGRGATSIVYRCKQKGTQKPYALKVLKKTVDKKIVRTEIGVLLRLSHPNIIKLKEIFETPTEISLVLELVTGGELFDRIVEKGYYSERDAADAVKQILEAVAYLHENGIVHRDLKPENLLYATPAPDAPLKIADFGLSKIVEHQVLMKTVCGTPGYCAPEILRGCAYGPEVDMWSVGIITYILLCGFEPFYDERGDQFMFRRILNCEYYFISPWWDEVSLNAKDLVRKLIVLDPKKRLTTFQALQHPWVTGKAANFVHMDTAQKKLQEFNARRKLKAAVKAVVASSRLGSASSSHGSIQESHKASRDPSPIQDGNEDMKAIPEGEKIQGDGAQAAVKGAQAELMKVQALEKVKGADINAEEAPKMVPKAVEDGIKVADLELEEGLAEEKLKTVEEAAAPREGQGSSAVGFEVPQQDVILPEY

MAP kinase-activated protein kinase 2 (Homo sapiens), sequence (P49137 whole entry, looked up): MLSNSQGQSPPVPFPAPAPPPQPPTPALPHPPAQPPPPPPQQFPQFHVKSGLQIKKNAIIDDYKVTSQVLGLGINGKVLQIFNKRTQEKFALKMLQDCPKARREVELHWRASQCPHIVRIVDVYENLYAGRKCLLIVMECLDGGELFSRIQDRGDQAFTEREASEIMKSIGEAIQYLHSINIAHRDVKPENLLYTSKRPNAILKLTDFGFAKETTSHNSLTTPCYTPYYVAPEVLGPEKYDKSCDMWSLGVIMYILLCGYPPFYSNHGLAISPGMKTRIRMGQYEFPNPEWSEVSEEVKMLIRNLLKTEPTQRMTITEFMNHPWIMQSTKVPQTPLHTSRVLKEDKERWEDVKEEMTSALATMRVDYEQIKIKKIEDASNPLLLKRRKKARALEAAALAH
Serine/threonine-protein kinase 33 (Homo sapiens), sequence (Q9BYT3 whole entry, looked up): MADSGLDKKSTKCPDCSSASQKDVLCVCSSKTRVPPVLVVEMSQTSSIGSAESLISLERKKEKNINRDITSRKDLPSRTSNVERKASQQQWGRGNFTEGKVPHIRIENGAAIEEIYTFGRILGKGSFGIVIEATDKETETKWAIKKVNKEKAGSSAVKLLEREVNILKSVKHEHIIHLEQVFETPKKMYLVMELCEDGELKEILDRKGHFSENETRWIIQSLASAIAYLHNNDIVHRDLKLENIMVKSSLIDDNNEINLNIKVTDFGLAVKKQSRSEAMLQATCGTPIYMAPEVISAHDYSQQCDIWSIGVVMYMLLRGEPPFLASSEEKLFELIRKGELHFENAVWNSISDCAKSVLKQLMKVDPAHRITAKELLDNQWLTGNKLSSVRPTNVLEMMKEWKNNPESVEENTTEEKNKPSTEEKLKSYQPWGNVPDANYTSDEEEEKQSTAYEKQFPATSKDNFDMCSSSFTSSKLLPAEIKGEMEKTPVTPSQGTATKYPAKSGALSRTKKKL
Cyclin-dependent kinase 10 (Homo sapiens), sequence (Q15131 whole entry): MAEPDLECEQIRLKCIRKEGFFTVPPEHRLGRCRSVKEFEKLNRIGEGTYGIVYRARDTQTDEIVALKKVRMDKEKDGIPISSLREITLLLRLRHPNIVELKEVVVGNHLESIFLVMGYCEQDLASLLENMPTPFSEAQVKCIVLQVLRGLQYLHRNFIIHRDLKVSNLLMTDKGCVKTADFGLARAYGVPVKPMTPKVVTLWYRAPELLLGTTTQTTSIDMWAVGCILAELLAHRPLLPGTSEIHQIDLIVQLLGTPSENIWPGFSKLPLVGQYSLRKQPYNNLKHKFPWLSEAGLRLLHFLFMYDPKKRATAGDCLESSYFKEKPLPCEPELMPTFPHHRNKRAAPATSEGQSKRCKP
Cyclin-dependent kinase 11B (Homo sapiens), sequence (P21127 whole entry): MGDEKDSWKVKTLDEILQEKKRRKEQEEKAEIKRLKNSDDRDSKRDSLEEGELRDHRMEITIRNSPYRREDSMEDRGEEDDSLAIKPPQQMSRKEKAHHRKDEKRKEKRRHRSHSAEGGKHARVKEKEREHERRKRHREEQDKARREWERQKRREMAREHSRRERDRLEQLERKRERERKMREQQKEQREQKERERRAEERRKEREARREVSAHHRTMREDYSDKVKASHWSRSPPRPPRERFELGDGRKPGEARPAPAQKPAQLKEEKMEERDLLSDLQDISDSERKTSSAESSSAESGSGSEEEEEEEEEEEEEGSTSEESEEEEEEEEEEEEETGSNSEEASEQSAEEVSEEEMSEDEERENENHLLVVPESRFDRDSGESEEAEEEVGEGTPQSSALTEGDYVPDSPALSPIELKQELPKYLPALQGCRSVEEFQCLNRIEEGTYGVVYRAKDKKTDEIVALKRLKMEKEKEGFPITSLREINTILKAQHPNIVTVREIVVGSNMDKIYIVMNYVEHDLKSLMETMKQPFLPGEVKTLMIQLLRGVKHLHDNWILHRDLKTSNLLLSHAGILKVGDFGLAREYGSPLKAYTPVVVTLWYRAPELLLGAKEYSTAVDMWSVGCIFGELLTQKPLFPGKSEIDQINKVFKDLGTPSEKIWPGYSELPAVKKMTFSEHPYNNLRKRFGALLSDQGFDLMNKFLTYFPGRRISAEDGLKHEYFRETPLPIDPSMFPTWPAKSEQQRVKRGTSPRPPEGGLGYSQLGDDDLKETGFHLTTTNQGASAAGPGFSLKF
Calcium/calmodulin-dependent protein kinase type II subunit delta (Homo sapiens), sequence (Q13557 whole entry): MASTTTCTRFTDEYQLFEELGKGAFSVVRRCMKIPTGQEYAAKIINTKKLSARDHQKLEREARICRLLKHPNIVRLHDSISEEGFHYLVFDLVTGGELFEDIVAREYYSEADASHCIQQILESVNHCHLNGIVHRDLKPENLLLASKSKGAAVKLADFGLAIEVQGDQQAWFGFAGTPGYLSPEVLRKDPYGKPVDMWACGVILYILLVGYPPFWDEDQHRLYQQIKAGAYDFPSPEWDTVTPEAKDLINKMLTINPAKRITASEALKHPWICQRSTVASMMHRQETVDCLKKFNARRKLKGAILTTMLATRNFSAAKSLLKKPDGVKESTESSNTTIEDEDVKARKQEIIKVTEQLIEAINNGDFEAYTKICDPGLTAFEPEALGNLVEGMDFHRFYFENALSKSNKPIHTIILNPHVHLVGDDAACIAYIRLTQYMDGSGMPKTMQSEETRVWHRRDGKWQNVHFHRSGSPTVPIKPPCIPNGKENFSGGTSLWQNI
Focal adhesion kinase 1 (Homo sapiens), sequence (Q05397 2-1052 limits assumed): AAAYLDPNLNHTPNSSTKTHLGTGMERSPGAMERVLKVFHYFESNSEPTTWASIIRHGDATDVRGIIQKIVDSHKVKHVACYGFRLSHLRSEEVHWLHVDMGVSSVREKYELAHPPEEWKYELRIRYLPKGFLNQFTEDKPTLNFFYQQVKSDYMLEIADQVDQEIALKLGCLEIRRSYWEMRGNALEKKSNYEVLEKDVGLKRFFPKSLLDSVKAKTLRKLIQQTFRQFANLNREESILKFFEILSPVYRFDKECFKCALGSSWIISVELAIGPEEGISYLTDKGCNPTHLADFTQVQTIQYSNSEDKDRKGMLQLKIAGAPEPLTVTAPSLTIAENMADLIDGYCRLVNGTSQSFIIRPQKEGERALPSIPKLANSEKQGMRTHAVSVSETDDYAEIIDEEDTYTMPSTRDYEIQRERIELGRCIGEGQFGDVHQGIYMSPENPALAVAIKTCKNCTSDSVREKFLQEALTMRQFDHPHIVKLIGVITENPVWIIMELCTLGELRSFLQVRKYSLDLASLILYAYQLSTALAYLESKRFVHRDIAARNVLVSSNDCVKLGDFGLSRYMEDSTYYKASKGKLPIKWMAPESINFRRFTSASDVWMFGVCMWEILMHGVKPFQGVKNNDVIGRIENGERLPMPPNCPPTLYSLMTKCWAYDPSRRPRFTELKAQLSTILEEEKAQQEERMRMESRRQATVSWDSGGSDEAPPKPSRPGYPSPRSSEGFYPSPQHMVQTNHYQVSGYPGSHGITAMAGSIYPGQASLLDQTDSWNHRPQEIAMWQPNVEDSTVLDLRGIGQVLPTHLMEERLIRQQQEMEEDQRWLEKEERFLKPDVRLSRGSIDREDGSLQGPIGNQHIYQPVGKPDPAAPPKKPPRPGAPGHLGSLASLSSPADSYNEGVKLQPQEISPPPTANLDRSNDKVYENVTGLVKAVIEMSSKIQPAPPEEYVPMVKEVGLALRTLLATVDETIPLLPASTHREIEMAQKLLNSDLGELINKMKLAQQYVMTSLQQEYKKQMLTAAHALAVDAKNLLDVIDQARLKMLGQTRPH
5'-AMP-activated protein kinase catalytic subunit alpha-1 (Homo sapiens), sequence (Q13131 whole entry, looked up): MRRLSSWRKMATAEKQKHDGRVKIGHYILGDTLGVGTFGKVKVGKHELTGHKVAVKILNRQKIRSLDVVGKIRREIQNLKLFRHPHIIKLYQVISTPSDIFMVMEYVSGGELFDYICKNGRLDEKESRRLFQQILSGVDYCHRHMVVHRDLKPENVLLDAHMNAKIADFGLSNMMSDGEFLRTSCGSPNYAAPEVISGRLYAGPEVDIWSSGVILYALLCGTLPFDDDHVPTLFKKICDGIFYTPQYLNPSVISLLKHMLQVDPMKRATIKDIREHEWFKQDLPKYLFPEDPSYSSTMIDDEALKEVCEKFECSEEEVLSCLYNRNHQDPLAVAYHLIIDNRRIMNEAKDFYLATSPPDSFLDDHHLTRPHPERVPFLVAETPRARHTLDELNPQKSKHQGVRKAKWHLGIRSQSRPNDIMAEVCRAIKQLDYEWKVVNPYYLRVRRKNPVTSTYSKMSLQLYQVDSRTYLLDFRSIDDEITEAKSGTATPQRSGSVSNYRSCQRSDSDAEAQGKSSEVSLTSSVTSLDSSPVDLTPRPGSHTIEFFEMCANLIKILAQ

For `CNc1cc(Oc2cc(C(=O)Nc3cc(N4CCN(C)CC4)cc(C(F)(F)F)c3)ccc2C)ncn1`, the inhibition [1] was 15.9%, the inhibition [2] was 9.1% and the inhibition [3] was 0.3%. It also gave an inhibition [4] of 2.7%.
For `CCN1CCN(Cc2ccc(NC(=O)c3ccc(C)c(Oc4ccnc5[nH]ccc45)c3)cc2C(F)(F)F)CC1`, the inhibition [5] was 7.9%, the percent of control [6] was 0.35% and the inhibition [7] was > 95%. For the same compound, the inhibition [8] was 13.8% and the inhibition [9] was “inactive”.
Compound `CCN1CCN(Cc2ccc(NC(=O)c3ccc(C)c(/C=C/c4cnc5[nH]ccc5c4OC)c3)cc2C(F)(F)F)CC1` has an inhibition [10] of 2.7%, an inhibition [11] of 100% and an inhibition [12] of -9.9%. It also gave an inhibition [13] of -8.2% and a residual activity [14] of 100%.
